Measurements from different studies.
Each line is one published result; the experiments were not run side by side.
Observed: metabolic stability
Host: mouse

The half-life of `CN1CCC(Oc2ccc3c(=O)c4c(F)cc(Cl)cc4[nH]c3c2)CC1` is reported as > 60 min (liver microsomes; 1 µM; pH 7.4).
With `CC(C)n1ncc2c(C(=O)NCC3(C)CNC3)cc(C3CC3)nc21` the half-life was > 145 min (liver microsomes).
For `COCC(=O)OCc1cc2[nH]c(=S)n(Cc3cccnc3)c(=O)c2cc1Cl`, the half-life was < 5 min (liver microsomes; 1 µM; pH 7.4).
`C[C@@H]1CNC[C@H](C)[C@@]1(O)c1ccc(-c2ccnc3[nH]cc(F)c23)cc1F` has a half-life of 30.1 min (liver microsomes).
The half-life of `O=c1c2c([nH]c3cc(OCc4ccc(OC(F)(F)F)cc4)ccc13)CCCC2` is reported as > 60 min (liver microsomes; 1 µM; pH 7.4).
`COc1ccc(Cn2cc(CO[C@@H]3O[C@H]4[C@H](OC[C@H]4O)[C@H]3O)nn2)cc1` gave a half-life of 120 min (liver microsomes).
The half-life of `Nc1nnc(-c2ccccc2O)cc1N1CCN(Cc2ccc(N3CCN(CCOc4cccc5c4C(=O)N(C4CCC(=O)NC4=O)C5=O)CC3)c(F)c2)CC1` (stereo not drawn) is reported as 46 min (liver microsomes; 1 mM).
`Cc1[nH]c(C)c(S(=O)(=O)Nc2ccc(C(F)(F)F)c(Cl)c2Cl)c1C(=O)N1CCC(F)(F)C1` gave a half-life of 44 min (liver microsomes).
With `Cc1cc(-c2ccnc3[nH]cc(F)c23)cc(F)c1[C@@]1(O)[C@H](C)CN(C2COC2)C[C@@H]1C` the half-life was 1.7 min (liver microsomes).
With `O=c1c2cc(Cl)ncc2[nH]c(=S)n1Cc1cccnc1` the half-life was 89.7 min (liver microsomes; 1 µM; pH 7.4).
The half-life of `CCN(CC)CCNC(=O)c1c(C)[nH]c(/C=C2\C(=O)Nc3ccc(F)cc32)c1C` is reported as 12.6 min (liver microsomes; 1 µM).
The half-life of `CC(C)(C)OC(=O)N1CCC(Oc2ccc3c(=O)c4c(Cl)cc(F)cc4[nH]c3c2)CC1` is reported as > 60 min (liver microsomes; 1 µM; pH 7.4).
With `CCN(CC)CCNC(=O)c1c(C)[nH]c(/C=C2\C(=O)Nc3ccc(F)cc32)c1C` the half-life was 14 min (liver microsomes; 1 µM; pH 7.4).
For `CC(C)(C)OC(=O)N1CCC(Oc2ccc3c(=O)c4c(F)cc(Cl)cc4[nH]c3c2)C1` (stereo not drawn), the half-life was > 60 min (liver microsomes; 1 µM; pH 7.4).
With `NS(=O)(=O)c1nnc(NC(=O)C2CCCC3(CCCCC3)C2)s1` (stereo not drawn) the half-life was 58.8 min (liver microsomes).
With `Cc1ccc2[nH]c(=S)n(Cc3cccnc3)c(=O)c2c1` the half-life was 4.9 min (liver microsomes; 1 µM; pH 7.4).
The half-life of `CCCCCCOc1ccc2c(=O)c3c([nH]c2c1)CCCC3` is reported as 11.8 min (liver microsomes; 1 µM; pH 7.4).
For `C[C@@H]1CNC[C@H](C)[C@@]1(O)c1ccc(-c2ccnc3[nH]cc(F)c23)cc1`, the half-life was 49 min (liver microsomes).
The half-life of `C=CCn1c(=O)c2cnc(Nc3ccc(N4CCN(C)CC4)cc3)nc2n1-c1ccc2c(n1)[C@@](O)(CC)CC2` is reported as 91 min (hepatocytes).
The half-life of `CCCCCCCCCCCCCCCC(=O)NCCOC(=O)C[C@@H](CN)CC(C)C` is reported as 95 min (liver microsomes; 1 µM; pH 7.4).
`Cc1ccc(CCC(=O)Nc2nnc(S(N)(=O)=O)s2)cc1` has a half-life of > 120 min (liver microsomes).
The half-life of `Cc1cc(-c2ccnc3[nH]cc(F)c23)cc(F)c1[C@@]1(O)[C@H](C)CN(C)C[C@@H]1C` is reported as 1.7 min (liver microsomes).
For `COc1ccc(Oc2ccc3c(=O)c4c(F)cc(Cl)cc4[nH]c3c2)cc1`, the half-life was > 60 min (liver microsomes; 1 µM; pH 7.4).
With `NC(=NCCC[C@@H](C(=O)NCc1ccccc1)n1cc(-c2ccc(-c3ccccc3)cc2)nn1)c1ccc([N+](=O)[O-])o1` the half-life was 120 min (liver microsomes).
For `O=c1c2cc(Cl)ccc2[nH]c(=S)n1Cc1ccc(-c2nnn[nH]2)nc1`, the half-life was > 186 min (liver microsomes; 1 µM; pH 7.4).
`NC1=NN(c2ccc(Oc3ccccc3)c(S(=O)(=O)O)c2)C(=O)C1` has a half-life of 51.2 min (liver microsomes; 1 µM).
`CCN(CC)CCOc1ccc2c(=O)c3c([nH]c2c1)CCCC3` has a half-life of > 60 min (liver microsomes; 1 µM; pH 7.4).
`CC(=O)N1C[C@@H](C)[C@](O)(c2c(C)cc(-c3ccnc4[nH]cc(F)c34)cc2F)[C@@H](C)C1` has a half-life of 3.5 min (liver microsomes).
`O=c1c2cccc(Oc3ccc(OC(F)(F)F)cc3)c2[nH]c2cc(Cl)cc(F)c12` has a half-life of > 60 min (liver microsomes; 1 µM; pH 7.4).
With `OCc1ccc(-c2nn(Cc3ccccc3)c3ccccc23)o1` the half-life was 3 min (liver microsomes).
